Reference: ChEMBL document CHEMBL3400077 (Bioorg Med Chem Lett, 2015)
Calls of active or inactive are those of the source. No cut-off for these calls is given here.

Columns and labels:
[1] = target: T1, Monoglyceride lipase (Homo sapiens) (UniProt Q99685); experiment: Inhibition of human recombinant MAGL using 2-arachidonoylglycerol substrate assessed as arachidonic acid at 10 uM by HPLC analysis
T1 sequence (whole entry): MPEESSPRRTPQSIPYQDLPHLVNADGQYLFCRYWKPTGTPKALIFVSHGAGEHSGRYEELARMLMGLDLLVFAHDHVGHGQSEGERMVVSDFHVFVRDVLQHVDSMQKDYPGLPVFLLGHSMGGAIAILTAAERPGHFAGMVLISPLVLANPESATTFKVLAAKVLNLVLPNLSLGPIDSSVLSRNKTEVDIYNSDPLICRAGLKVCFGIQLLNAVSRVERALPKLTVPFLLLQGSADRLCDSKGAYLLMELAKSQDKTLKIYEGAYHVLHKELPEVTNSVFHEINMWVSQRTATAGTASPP
Outline: (§1)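 Human recombinant enzyme screened at a single test concentration; percent inhibition is the mean of two independent experiments, each run in duplicate.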

[2] = target: T2, Fatty-acid amide hydrolase 1 (Homo sapiens) (UniProt O00519); experiment: Inhibition of human FAAH using [ethanolamine 1-3H] substrate assessed as radioactivity at 10 uM by liquid scintillation counting analysis; outline: as §1
T2 sequence (whole entry): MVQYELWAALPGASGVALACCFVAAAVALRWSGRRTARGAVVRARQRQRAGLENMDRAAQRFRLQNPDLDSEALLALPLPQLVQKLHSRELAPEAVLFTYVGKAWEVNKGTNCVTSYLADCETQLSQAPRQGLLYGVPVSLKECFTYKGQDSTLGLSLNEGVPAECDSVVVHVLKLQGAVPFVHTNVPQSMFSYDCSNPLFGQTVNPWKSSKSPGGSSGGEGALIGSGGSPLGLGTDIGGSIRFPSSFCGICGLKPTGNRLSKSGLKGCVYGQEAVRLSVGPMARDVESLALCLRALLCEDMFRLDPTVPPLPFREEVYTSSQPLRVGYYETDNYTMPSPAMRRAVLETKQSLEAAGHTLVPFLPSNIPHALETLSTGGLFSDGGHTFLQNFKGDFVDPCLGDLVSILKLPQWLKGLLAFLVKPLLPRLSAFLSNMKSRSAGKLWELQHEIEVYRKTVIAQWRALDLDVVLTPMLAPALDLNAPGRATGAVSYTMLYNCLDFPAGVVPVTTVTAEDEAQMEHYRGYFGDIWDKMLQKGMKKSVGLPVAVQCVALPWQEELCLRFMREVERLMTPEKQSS

Monoglyceride lipase [3] = target: T3, Monoglyceride lipase (Homo sapiens, UniProt Q99685); experiment: Inhibition of human recombinant MAGL using 2-arachidonoylglycerol substrate assessed as arachidonic acid by HPLC analysis
T3 sequence (Q99685 whole entry): T1 sequence (whole entry)

[4] = target: T4, Fatty-acid amide hydrolase 1 (Homo sapiens, UniProt O00519); experiment: Inhibition of human FAAH using [ethanolamine 1-3H] substrate assessed as radioactivity by liquid scintillation counting analysis
T4 sequence (O00519 whole entry): T2 sequence (whole entry)

[5] = target: T5, Monoacylglycerol lipase ABHD6 (Homo sapiens, UniProt Q9BV23); experiment: Inhibition of human ABHD6 containing pCMV6-AC-hABHD6 transfected into HEK293 cells; type: cell-based
T5 sequence (Q9BV23 whole entry): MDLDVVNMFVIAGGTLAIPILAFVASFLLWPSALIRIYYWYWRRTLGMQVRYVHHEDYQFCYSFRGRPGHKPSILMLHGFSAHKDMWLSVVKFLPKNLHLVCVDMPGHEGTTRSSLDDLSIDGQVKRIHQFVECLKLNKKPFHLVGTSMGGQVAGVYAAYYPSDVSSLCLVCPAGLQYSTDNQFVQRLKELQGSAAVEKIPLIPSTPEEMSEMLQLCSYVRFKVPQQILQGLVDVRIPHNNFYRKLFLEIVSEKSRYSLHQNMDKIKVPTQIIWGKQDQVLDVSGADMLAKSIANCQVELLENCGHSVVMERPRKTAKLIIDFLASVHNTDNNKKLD

[6] = target: T6, Lysophosphatidylserine lipase ABHD12 (Homo sapiens) (UniProt Q8N2K0); experiment: Inhibition of human ABHD12 containing pCMV6-XL4-hABHD12 transfected into HEK293 cells at 10 uM; type: cell-based
T6 sequence (whole entry): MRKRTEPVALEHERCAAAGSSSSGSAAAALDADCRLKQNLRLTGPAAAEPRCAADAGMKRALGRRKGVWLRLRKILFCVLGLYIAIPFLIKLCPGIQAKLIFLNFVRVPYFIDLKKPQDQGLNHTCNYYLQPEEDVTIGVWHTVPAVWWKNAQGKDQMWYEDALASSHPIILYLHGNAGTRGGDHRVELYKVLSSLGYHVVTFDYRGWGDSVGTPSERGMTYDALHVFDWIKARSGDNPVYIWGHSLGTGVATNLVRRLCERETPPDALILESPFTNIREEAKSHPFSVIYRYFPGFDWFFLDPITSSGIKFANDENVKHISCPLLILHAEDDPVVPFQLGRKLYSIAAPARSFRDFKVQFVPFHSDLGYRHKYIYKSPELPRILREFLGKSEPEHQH

[7] = target: Cannabinoid receptor 1 (Rattus norvegicus) (UniProt P20272); experiment: Agonist activity at rat cerebellar membrane cannabinoid CB1 receptor assessed as [35S]GTPgammaS binding relative to control; type: functional
Outline: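 [35S]GTPγS binding in rat cerebellar membranes, test compound alone at a single concentration. Read-out is % of basal binding, mean (range), n = 2.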

[8] = target: Cannabinoid receptor 2 (Homo sapiens) (UniProt P34972); experiment: Agonist activity at human cannabinoid CB2 receptor introduced into CHO cells assessed as [35S]GTPgammaS binding relative to control; type: functional, cell-based
Outline: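 [35S]GTPγS binding in membranes from CHO cells expressing hCB2R, test compound alone. Read-out is % of basal binding, mean (range), n = 2.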

[9] = target: Cannabinoid receptor 1 (Rattus norvegicus) (UniProt P20272); experiment: Antagonist activity at rat cerebellar membrane cannabinoid CB1 receptor assessed as HU210-evoked [35S]GTPgammaS binding response relative to control; type: functional; set-up: scale not given: the % may be the effect or the level left
Outline: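 [35S]GTPγS binding in rat cerebellar membranes, test compound co-incubated with HU210 agonist. Expressed as % of the HU210-evoked response, mean (range), n = 2.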

Histamine H1 receptor = Histamine H1 receptor (Cavia porcellus, UniProt P31389); experiment: Antagonist activity at histamine H1 receptor in guinea pig jejunum assessed as reduction in histamine-induced contractions; settings: read-out: pA2 (converted)
Monoglyceride lipase [10] = target: T3, Monoglyceride lipase; experiment: Reversible inhibition of human recombinant MAGL using 2-arachidonoylglycerol substrate assessed as arachidonic acid after 10 mins by HPLC analysis
Monoglyceride lipase [11] = target: T3, Monoglyceride lipase; experiment: Reversible inhibition of human recombinant MAGL using 2-arachidonoylglycerol substrate assessed as arachidonic acid after 30 mins by HPLC analysis
Monoglyceride lipase [12] = target: T3, Monoglyceride lipase; experiment: Reversible inhibition of human recombinant MAGL using 2-arachidonoylglycerol substrate assessed as arachidonic acid after 60 mins by HPLC analysis
Monoglyceride lipase [13] = target: T3, Monoglyceride lipase; experiment: Reversible inhibition of human recombinant MAGL using 2-arachidonoylglycerol substrate assessed as arachidonic acid after 90 mins by HPLC analysis

Sequence of Histamine H1 receptor (P31389 whole entry): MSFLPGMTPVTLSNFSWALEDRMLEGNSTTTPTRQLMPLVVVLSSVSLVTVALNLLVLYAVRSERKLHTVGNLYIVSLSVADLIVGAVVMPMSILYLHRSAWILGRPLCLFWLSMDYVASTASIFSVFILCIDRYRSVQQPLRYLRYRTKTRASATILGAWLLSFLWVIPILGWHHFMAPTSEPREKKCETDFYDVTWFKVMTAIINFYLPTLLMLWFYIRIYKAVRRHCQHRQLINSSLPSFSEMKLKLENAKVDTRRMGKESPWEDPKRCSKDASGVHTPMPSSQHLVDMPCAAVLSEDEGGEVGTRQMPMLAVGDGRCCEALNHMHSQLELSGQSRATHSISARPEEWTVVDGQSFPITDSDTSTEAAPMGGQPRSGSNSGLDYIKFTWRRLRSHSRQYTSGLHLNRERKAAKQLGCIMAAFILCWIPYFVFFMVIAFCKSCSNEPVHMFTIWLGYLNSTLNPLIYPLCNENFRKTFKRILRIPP
Sequence of Cannabinoid receptor 1 (Rattus norvegicus) (P20272 whole entry): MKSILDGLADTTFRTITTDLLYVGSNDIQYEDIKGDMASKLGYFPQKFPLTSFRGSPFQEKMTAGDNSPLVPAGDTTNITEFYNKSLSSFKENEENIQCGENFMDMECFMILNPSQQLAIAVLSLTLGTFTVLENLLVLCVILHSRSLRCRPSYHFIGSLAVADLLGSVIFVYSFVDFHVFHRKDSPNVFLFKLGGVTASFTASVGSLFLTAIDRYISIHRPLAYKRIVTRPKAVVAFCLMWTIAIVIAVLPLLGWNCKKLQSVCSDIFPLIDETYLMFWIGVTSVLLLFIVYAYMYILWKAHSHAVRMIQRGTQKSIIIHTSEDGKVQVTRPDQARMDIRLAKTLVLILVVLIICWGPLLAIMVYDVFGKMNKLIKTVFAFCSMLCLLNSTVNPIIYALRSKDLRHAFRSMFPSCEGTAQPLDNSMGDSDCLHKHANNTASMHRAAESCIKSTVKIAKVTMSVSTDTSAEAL
Sequence of Cannabinoid receptor 2 (Homo sapiens) (P34972 whole entry): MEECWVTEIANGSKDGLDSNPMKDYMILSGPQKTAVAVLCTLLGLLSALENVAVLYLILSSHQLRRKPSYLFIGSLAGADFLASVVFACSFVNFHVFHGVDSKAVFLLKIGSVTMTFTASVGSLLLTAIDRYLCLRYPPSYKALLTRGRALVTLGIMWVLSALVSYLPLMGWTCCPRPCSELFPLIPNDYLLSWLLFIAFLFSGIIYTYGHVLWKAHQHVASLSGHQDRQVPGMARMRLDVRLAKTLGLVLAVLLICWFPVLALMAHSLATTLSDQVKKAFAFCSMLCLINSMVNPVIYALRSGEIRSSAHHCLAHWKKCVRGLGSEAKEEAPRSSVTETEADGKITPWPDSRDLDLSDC

inhibition [1] | inhibition [2] | Structure (SMILES) | IC50 (Monoglyceride lipase [3]) [nM] | further results
inactive | 11% | CCOC(=O)N1CCC(=C2c3ccc(Cl)cc3CCc3cccnc32)CC1 | – | –
inactive | 14% | O=C(Oc1ccc([N+](=O)[O-])cc1[N+](=O)[O-])N1CCC(=C2c3ccc(Cl)cc3CCc3cccnc32)CC1 | – | –
inactive | 9% | O=C(NC1CCCCC1)N1CCC(=C2c3ccc(Cl)cc3CCc3cccnc32)CC1 | – | –
– | – | O=C(N1CCC(=C2c3ccc(Cl)cc3CCc3cccnc32)CC1)n1cncn1 | 46 | IC50 [4]: 7240 nM; IC50 [5]: 1780 nM; inhibition [6]: inactive; Activity [7]: 90%; Activity [8]: 101%; Activity [9]: 80%; Kb (Histamine H1 receptor): 155 nM; IC50 (Monoglyceride lipase [10]): 209 nM; IC50 (Monoglyceride lipase [11]): 224 nM; IC50 (Monoglyceride lipase [12]): 257 nM; IC50 (Monoglyceride lipase [13]): 309 nM
– | – | O=C(N1CCC(=C2c3ccccc3C=Cc3ccccc32)CC1)n1cncn1 | 47 | IC50 [4]: 6910 nM; IC50 [5]: 750 nM; inhibition [6]: inactive; Kb (Histamine H1 receptor): 316 nM
– | – | O=C(N1CCC(C(c2ccc3c(c2)OCO3)c2ccc3c(c2)OCO3)CC1)n1cncn1 | 0.36 | –
inactive | 7% | O=C(N1CCC(=C2c3ccc(Cl)cc3CCc3cccnc32)CC1)n1ccnc1 | – | –
27% | 6% | O=C(Oc1ccc([N+](=O)[O-])cc1)N1CCC(=C2c3ccc(Cl)cc3CCc3cccnc32)CC1 | – | –
inactive | 11% | CN(C(=O)N1CCC(=C2c3ccc(Cl)cc3CCc3cccnc32)CC1)c1ccccc1 | – | –
14% | 12% | O=[N+]([O-])c1ccc(SC(=S)N2CCC(=C3c4ccc(Cl)cc4CCc4cccnc43)CC2)c([N+](=O)[O-])c1 | – | –
inactive | inactive | CN(C(=O)N1CCC(=C2c3ccc(Cl)cc3CCc3cccnc32)CC1)C1CCCCC1 | – | –

Structure (SMILES) | inhibition [1] | inhibition [2] | IC50 (Monoglyceride lipase [3]) [nM] | further results
O=C(N1CCC(=C2c3ccc(Cl)cc3CCc3cccnc32)CC1)n1nnc2ccccc21 | – | 22% | 208 | –
O=C(OC(C(F)(F)F)C(F)(F)F)N1CCC(=C2c3ccc(Cl)cc3CCc3cccnc32)CC1 | – | 15% | 645 | –
O=C(N1CCC(=C2c3ccc(Cl)cc3CCc3cccnc32)CC1)n1nnc2ncccc21 | – | 30% | 98 | –
O=C(ON1C(=O)CCC1=O)N1CCC(=C2c3ccc(Cl)cc3CCc3cccnc32)CC1 | – | 12% | 2570 | –
